Measurements reported in ChEMBL document CHEMBL1125515, “DNA-directed alkylating agents. 5. Acridinecarboxamide derivatives of (1,2-diaminoethane)dichloroplatinum(II)” (J Med Chem, 1992).

How the values were obtained:
Mus musculus [1] = test: Compound was treated in vivo for percent increase in life span of treated animals (optimal dose 13.3 mg/kg) compared with […]/CP bering control animals; assay type: functional, organism-based; parameters: dose 13.3 mg/kg; settings: at 13.3 mg/kg
Mus musculus [2] = test: Compound was treated in vivo for percent increase in life span of treated animals (optimal dose 13.3 mg/kg, ip) compared with […]/W bearing control animals; assay type: functional, organism-based; parameters: dose 13.3 mg/kg; settings: at 13.3 mg/kg
Mus musculus [3] = test: Compound was treated in vivo for percent increase in life span of treated animals (optimal dose 5.5 mg/kg, ip) compared with P338/W bearing control animals; assay type: functional, organism-based; parameters: dose 5.5 mg/kg; settings: at 5.5 mg/kg
Mus musculus [4] = test: Compound was treated in vivo for percent increase in life span of treated animals (optimal dose 5.3 mg/kg, ip) compared with P338/W bearing control animals; assay type: functional, organism-based; parameters: dose 5.3 mg/kg; settings: at 5.3 mg/kg
[5] = In Vitro evaluation for the growth inhibition of Subline (P388/AMSA) Leukemia cell lines; assay type: functional, cell-based, Mus musculus
In short: (§1)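 Cells were continuously exposed to drug for 72 h in 96-well cultures. IC50 is the drug concentration (μM) inhibiting cell growth by 50%. Determinations were run in triplicate.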

Mus musculus [6] = test: Compound was treated in vivo for percent increase in life span of treated animals (optimal dose 45 mg/kg, ip) compared with […]/W bearing control animals; assay type: functional
P388 = test: In Vitro evaluation for the growth inhibition of Wildtype P388 Leukemia cell lines; assay type: functional, cell-based; settings: Mus musculus; in short: as §1
[7] = In Vitro evaluation for the growth inhibition of Subline (P388/CP) Leukemia cell lines; assay type: functional, cell-based, Mus musculus; in short: as §1
Mus musculus [8] = test: Compound was treated in vivo for percent increase in life span of treated animals (optimal dose 100 mg/kg, ip) compared with […]/W bearing control animals; assay type: functional
Mus musculus [9] = test: Compound was treated in vivo for percent increase in life span of treated animals (optimal dose 30 mg/kg, ip) compared with […]/W bearing control animals; assay type: functional
Mus musculus [10] = test: Compound was treated in vivo for percent increase in life span of treated animals (optimal dose 65 mg/kg, ip) compared with P338/W bearing control animals; assay type: functional
Mus musculus [11] = test: Compound was treated in vivo for percent increase in life span of treated animals (optimal dose 20 mg/kg, ip) compared with […]/W bearing control animals; assay type: functional

Compound | IC50 ([5]; Mus musculus) [µM] | IC50 (P388) [µM] | IC50 ([7]; Mus musculus) [µM] | also measured
DICHLORO(ETHYLENEDIAMINE) PLATINUM (II) [listing 1 of 2 here] |  |  |  | Increase in life-span (Mus musculus [1]): < 20%; Increase in life-span (Mus musculus [2]): 70%
CISPLATIN [listing 1 of 2 here] |  |  |  | Increase in life-span (Mus musculus [3]): < 20%; Increase in life-span (Mus musculus [4]): 120%
Cl.NCCNCCCNC(=O)c1cccc2c(N)c3ccccc3nc12 | 0.87 | 3.1 | 2.6 | Increase in life-span (Mus musculus [6]): 45%
Cl.NCCNCCCNC(=O)c1ccc2nc3ccccc3cc2c1 |  | 3.8 | 4.9 | Increase in life-span (Mus musculus [8]): <20%
Cl.NCCNCCCNC(=O)c1cccc2cc3ccccc3nc12 | 1.6 | 0.74 | 0.59 | Increase in life-span (Mus musculus [9]): 64%
Cl.NCCNCCCCCCNC(=O)c1cccc2c(N)c3ccccc3nc12 |  | 5.2 | 2.3 | Increase in life-span (Mus musculus [10]): <20%
CISPLATIN [listing 2 of 2 here] |  |  |  | IC50 [5]: 5.5 µM; IC50 [7]: 5.3 µM
DICHLORO(ETHYLENEDIAMINE) PLATINUM (II) [listing 2 of 2 here] |  |  |  | IC50 [7]: 1.03 µM
Cl.NCCNCCCCCCNC(=O)c1ccc2nc3ccccc3cc2c1 |  | 3.6 | 3.8 | Increase in life-span (Mus musculus [8]): <20%
Cl.NCCNCCCCCCNC(=O)c1cccc2cc3ccccc3nc12 | 1.1 | 0.51 | 0.35 | Increase in life-span (Mus musculus [11]): 23%
